The results in this text go back to ChEMBL document CHEMBL4007508, “Discovery and Pre-Clinical Characterization of Third-Generation 4-H Heteroaryldihydropyrimidine (HAP) Analogues as Hepatitis B Virus (HBV) Capsid Inhibitors” (J Med Chem, 2017).

In brackets after ≈: the same amount, converted by molar mass. Activity calls are given as the source filed them. The rule behind the calls is not given here.

Data set [1] concerns Hepatitis B virus. Briefly: Antiviral activity against HBV infected in human HepG2(2.2.15) cells assessed as decrease in HBV genome replication after 5 days by qPCR method. The format is functional, cell-based. As to conditions: HepG2 2.2.15, 120 h. In outline:
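HepG2.2.15 cells (stable HBV genome, Hep G2-derived; DMEM-F12, 10% FBS, penicillin/streptomycin, 0.5 mg/mL G418) seeded 3 × 10^4/well, incubated overnight at 37 °C. Compounds serially half-log diluted in DMSO, then in medium; final DMSO 0.5%. HBV DNA extracted and quantified by qPCR.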

The nature of data set [2]: Cytotoxicity against HBV infected human HepDE19 cells assessed as decrease in cell viability after 5 days by CCK8 assay. The data set is classed as cell-based. In outline:
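Tetracycline-inducible HBV HepDE19 cells seeded 5 × 10^3/well and treated with compounds. After 5 days, viability read by CCK-8 (2 h, 37 °C; absorbance 450 and 630 nm).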
A general note: Tetrazolium dyes change colour on reduction, which living cells bring about.

A short description of data set [3]: Selectivity index, ratio of CC50 for HBV infected human HepDE19 cells to EC50 for HBV infected in human HepG2(2.2.15) cells. The essentials:
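Selectivity index calculated as CC50 (HepDE19, CCK-8 viability after 5 days) divided by EC50 (HBV DNA reduction in HepG2.2.15 cells, qPCR).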

Data set [4] is described as follows: Solubility of compound in phosphate buffer at pH 6.5 after one night incubation by HPLC-UV method. The format is physicochemical.
A short description of data set [5]: Apparent partition coefficient, log D of the compound at pH 7.4. The format is physicochemical. As to conditions: octanol/water.
Data set [6] in a line: Acid ionization constant, pKa of the compound. The format is physicochemical.
The nature of data set [7]: Base ionization constant, pKa of the compound. The format is physicochemical.
A short description of data set [8]: Permeability of the compound at 150 uM after 18 hrs by PAMPA. The data set is classed as physicochemical. As to conditions: read-out: permeability.
Data set [9] in a line: Fraction unbound in human plasma at 1000 nM after 5 hrs by LC-MS/MS analysis. The format is ADME, cell-free.
A short description of data set [10]: Fraction unbound in mouse plasma at 1000 nM after 5 hrs by LC-MS/MS analysis. The data set is classed as ADME, cell-free.
A short description of data set [11]: Half life in mouse at 1 mg/kg, iv by LC-MS/MS analysis. The format is ADME, organism-based. As to conditions: in vivo. The essentials: (§1)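 Single-dose mouse PK following standard procedures: IV 1 mg/kg and PO 3 mg/kg. Plasma CL, Vss, IV t1/2, PO Cmax, AUC(0−∞) in plasma (IV and PO) and liver (PO), and oral bioavailability F derived. Liver/plasma ratio uses the PO AUC(0−∞) values.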

Data set [12] is described as follows: Volume of distribution at steady state in mouse at 1 mg/kg, iv by LC-MS/MS analysis. The data set is classed as ADME, organism-based. As to conditions: in vivo, read-out: Vdss. In outline:
as §1

A short description of data set [13]: Plasma clearance in mouse at 1 mg/kg, iv by LC-MS/MS analysis. The format is ADME, organism-based. In outline:
as §1

The nature of data set [14]: Cmax in mouse at 3 mg/kg, po by LC-MS/MS analysis. The format is ADME, organism-based. Also noted: dose 3 mg/kg, route oral. As to conditions: in vivo. The essentials: as §1
Data set [15] in a line: AUC (0 to infinity) in mouse at 1 mg/kg, iv by LC-MS/MS analysis. Further details: dose 1 mg/kg, time infinity, route intravenous. The data set is classed as ADME, organism-based. As to conditions: in vivo. In outline:
as §1

Data set [16] can be described thus: AUC (0 to infinity) in mouse plasma at 3 mg/kg, po by LC-MS/MS analysis. The data set is classed as ADME, organism-based. Further details: dose 3 mg/kg, route oral, time infinity. In outline:
as §1

Data set [17] can be described thus: Oral bioavailability in mouse at 3 mg/kg, by LC-MS/MS analysis. The data set is classed as ADME, organism-based. As to conditions: in vivo. In outline: as §1
The nature of data set [18]: AUC (0 to infinity) in mouse liver at 3 mg/kg, po by LC-MS/MS analysis. The data set is classed as ADME, organism-based. Also noted: dose 3 mg/kg, time infinity, route oral. In outline: as §1
A short description of data set [19]: Ratio of AUC (0 to infinity) in mouse liver at 3 mg/kg, po to AUC (0 to infinity) in mouse plasma at 3 mg/kg, po by LC-MS/MS analysis. The format is ADME, organism-based. As to conditions: liver and plasma, read-out: Ratio AUC. The essentials: as §1
Another data set concerns Hepatocyte. Briefly: Induction of CYP3A4 mRNA expression in human primary hepatocyte after 24 hrs by real-time PCR relative to rifampicin. Also noted: concentration or dose not given beside the values. As to conditions: hepatocytes. The format is ADME, cell-based. In outline: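 CYP3A4 mRNA levels measured in primary human hepatocytes and expressed relative to the positive control rifampicin at 10 μM.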

In data set [20] the test system is Hepatitis B virus. Briefly: Antiviral activity against HBV infected in hydrodynamic injection BALB/c mouse model assessed as reduction of viral DNA copy numbers in liver at 3 to 12.5 mg/kg, po bid after 5 days by real-time PCR method. The format is functional, organism-based. In outline:
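Female BALB/c mice hydrodynamically injected via tail vein with replication-competent HBV DNA plasmid. From 20 h post-injection, dosed orally for 5 days: 3 or 12.5 mg/kg twice daily, with vehicle and entecavir 0.1 mg/kg once daily as controls. Liver HBV DNA copies measured by real-time qPCR; six mice per group, SEM.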
A general note: Quantitative PCR measures a nucleic acid by following its amplification.

The nature of data set [21]: Glutathione reactivity assessed as adduct formation of the compound.

As a reminder, the EC50 is the concentration needed to bring the measured effect to its halfway point. A word on the CC50: it is the concentration giving 50% cytotoxicity. As usually defined, the solubility is the concentration that dissolves in the medium under given conditions. Broadly, the logD is the decadic logarithm of the distribution of all forms, ionised or not, between an organic phase and buffer at a given pH. By pKa is commonly meant the negative logarithm of the acid dissociation constant. Usually fraction unbound stands for free concentration divided by total concentration. Usually half-life stands for how long it takes for the measured level to halve. Usually clearance stands for a measure of how efficiently the substance is removed, as volume per time. What is called Cmax is the peak of the concentration-time curve. What is called AUC(0-inf) is the area under the concentration-time curve extrapolated to infinity. A word on the bioavailability: it is the share of a dose that reaches the circulation, judged against a reference dose that is usually intravenous. Turning to `COC(=O)C1=C(CN2CCOC[C@H]2C(=O)O)NC(c2nccs2)=N[C@H]1c1ccc(F)c(F)c1C`, the concentration for a half-maximal effect (EC50) with Hepatitis B virus [1] stood at 2 nM. For the same compound, in [2], the CC50 at 120 h is more than 100000 nM. The “Ratio CC50/EC50” value in [3] is listed as more than 50000. The solubility in data set [4] is more than 604 µg/mL. Further, in data set [5], the pH-dependent lipophilicity (logD) was 0.44. The pKa was less than 2.5 in data set [6] and 5.7 in data set [7]. Besides, in [8], the Papp at 18 h, 150 µM turned out to be 2.7 ×10⁻⁶ cm/s. The unbound share (fraction unbound) at 5 h, 1 µM in data set [9] was determined as 0.054; in [10] it was 0.062. For the same compound, the half-life in data set [11] is 1.4 h. For the same compound, the Vd in data set [12] was found to be 1.9 L/kg. The clearance in data set [13] turned out to be 44 mL/min/kg. In data set [14], this compound yielded a Cmax of 283 ng/mL. Further, the AUC(0-inf) in [15] was 379 ng·h/mL; in data set [16], 344 ng·h/mL; in data set [18], 9210 ng·h/mL. For the same compound, the bioavailability in data set [17] amounted to 30%. The Kp in data set [19] stood at 27. In addition, the Activity with Hepatocyte amounted to 56%.
On to `COC(=O)C1=C(CN2CCOC[C@H]2C(=O)O)NC(c2nccs2)=N[C@H]1c1ccc(F)cc1Cl`, for which the result in the data set with Hepatitis B virus [20] was Active. For the same compound, the Stability result in data set [21] was “Stable”.
As to `COC(=O)C1=C(CN2CCO[C@H](C)[C@H]2C(=O)O)NC(c2nccs2)=N[C@H]1c1ccc(F)cc1Cl`, the concentration for a half-maximal effect (EC50) in the data set with Hepatitis B virus [1] was found to be 7 nM. The cytotoxic concentration (CC50) at 120 h in data set [2] is more than 100000 nM. Moreover, the solubility in data set [4] was more than 667 µg/mL. In addition, the Activity in the data set on Hepatocyte amounted to 81%.
Consider `COC(=O)C1=C(CN2CCOC(C(=O)O)C2)NC(c2nccs2)=N[C@H]1c1ccc(F)cc1Cl` (stereo partly specified), for which the EC50 in the data set with Hepatitis B virus [1] was 333 nM. For the same compound, the CC50 at 120 h in [2] is more than 100000 nM. Also, the “Ratio CC50/EC50” value in data set [3] was more than 300. In [4], this compound came in with a solubility of more than 592 µg/mL.
The like results for `COC(=O)C1=C(CN2CCOC[C@H]2CCC(=O)O)NC(c2nccs2)=N[C@H]1c1ccc(F)cc1Cl` were, in that order, 150 nM, more than 100000 nM, more than 667 and more than 697 µg/mL.
As to `CCOC(=O)C1=C(CN2CCOC[C@H]2C(=O)O)NC(c2nccs2)=N[C@H]1c1ccc(F)cc1Cl`, the 50% effective concentration (EC50) with Hepatitis B virus [1] came to 2 nM. Moreover, the CC50 at 120 h in data set [2] is more than 100000 nM. In the data set with Hepatocyte, this compound showed an Activity of 183%.
Take `COC(=O)C1=C(C)NC(c2nccs2)=N[C@H]1c1ccc(F)cc1Cl`: in the data set on Hepatitis B virus [1], the 50% effective concentration (EC50) was found to be 80 nM. In addition, in data set [2], the CC50 at 120 h is 83000 nM. For the same compound, in data set [3], the “Ratio CC50/EC50” value is on record as 1038. In data set [4], this compound registered a solubility of 16 µg/mL (≈ 43.7 µM).
